Measurements reported in ChEMBL document CHEMBL4145448, “Broad activity of diphenyleneiodonium analogues against Mycobacterium tuberculosis, malaria parasites and bacterial pathogens” (Eur J Med Chem, 2018).

Assays:
Escherichia coli [1] = assay: Antibacterial activity against Escherichia coli N2381 after 18 hrs by broth microdilution method; format: functional; details: N2381, 18 h
Outline: (§1)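 Broth microdilution per CLSI in cation-adjusted Mueller-Hinton broth. 100 µL inoculum (~10^6 cfu/mL in CaMHB) mixed with 100 µL CaMHB containing compound, 0 to 128 µM. Incubated 18 h at 37 °C. MIC taken as the lowest concentration with no visible growth. Polymyxin B served as positive control. Isolates were stored at -80 °C in tryptone soy broth with 20% glycerol.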

[2] = Selectivity index, ratio of CC50 for human HepG2 cells in presence of 1% FBS to MIC for Acinetobacter baumannii isolate 246-01-C; format: toxicity; details: read-out: Selectivity Index
Klebsiella pneumoniae = assay: Antibacterial activity against Klebsiella pneumoniae ATCC 13883 after 18 hrs by broth microdilution method; format: functional; details: ATCC 13883, 18 h; outline: as §1
Escherichia coli [3] = assay: Antibacterial activity against Escherichia coli N11281 after 18 hrs by broth microdilution method; format: functional; details: N11281, 18 h; outline: as §1
Pseudomonas aeruginosa [4] = assay: Antibacterial activity against Pseudomonas aeruginosa isolate 19147nm after 18 hrs by broth microdilution method; format: functional; outline: as §1
Pseudomonas aeruginosa [5] = assay: Antibacterial activity against Pseudomonas aeruginosa ATCC 27853 after 18 hrs by broth microdilution method; format: functional; details: ATCC 27853, 18 h; outline: as §1
Pseudomonas aeruginosa [6] = assay: Antibacterial activity against Pseudomonas aeruginosa isolate 18878B klon 1 after 18 hrs by broth microdilution method; format: functional; details: isolate 18878B klon 1, 18 h; outline: as §1
Acinetobacter baumannii [7] = assay: Antibacterial activity against Acinetobacter baumannii isolate 246-01-C after 18 hrs by broth microdilution method; format: functional; outline: as §1
Pseudomonas aeruginosa [8] = assay: Antibacterial activity against Pseudomonas aeruginosa QLD PSA 1 after 18 hrs by broth microdilution method; format: functional; details: QLD PSA 1, 18 h; outline: as §1
[9] = Selectivity index, ratio of CC50 for human HepG2 cells in presence of 1% FBS to MIC for Pseudomonas aeruginosa ATCC 27853; format: toxicity; details: read-out: Selectivity Index
Outline: (§2)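 Selectivity index is CC50 (1% FBS) divided by MIC. […] They then got compound at 300 to 0.14 µM (3-fold steps) for 24 h at 37 °C, 5% CO2. Resazurin (10 µM, 2 h) was read at ex/em 560/590 in duplicate wells. For MIC, CLSI broth microdilution was run in CaMHB with ~10^6 cfu/mL inoculum and 0–128 µM compound.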

[10] = Selectivity index, ratio of CC50 for human HepG2 cells in presence of 1% FBS to MIC for Pseudomonas aeruginosa isolate M146201; format: toxicity; details: read-out: Selectivity Index; outline: as §2
Enterococcus faecium = assay: Antibacterial activity against vancomycin-resistant Enterococcus faecium ATCC 700221 after 18 hrs by broth microdilution method; format: functional; details: ATCC 700221, 18 h; outline: as §1
Escherichia coli [11] = assay: Antibacterial activity against Escherichia coli N4149 after 18 hrs by broth microdilution method; format: functional; details: N4149, 18 h; outline: as §1
[12] = Selectivity index, ratio of CC50 for human HepG2 cells in presence of 1% FBS to MIC for Pseudomonas aeruginosa isolate 18878B klon 1; format: toxicity; details: read-out: Selectivity Index; outline: as §2
[13] = Selectivity index, ratio of CC50 for human HepG2 cells in presence of 1% FBS to MIC for Klebsiella pneumoniae ATCC 13883; format: toxicity; details: read-out: Selectivity Index
[14] = Selectivity index, ratio of CC50 for human HepG2 cells in presence of 1% FBS to MIC for Acinetobacter baumannii isolate 07AC-336; format: toxicity; details: read-out: Selectivity Index
[15] = Selectivity index, ratio of CC50 for human HepG2 cells in presence of 1% FBS to MIC for Klebsiella pneumoniae isolate M320445; format: toxicity; details: read-out: Selectivity Index
[16] = Selectivity index, ratio of CC50 for human HepG2 cells in presence of 1% FBS to MIC for Escherichia coli N11281; format: toxicity; details: read-out: Selectivity Index
Acinetobacter baumannii [17] = assay: Antibacterial activity against Acinetobacter baumannii ATCC 17978 after 18 hrs by broth microdilution method; format: functional; details: ATCC 17978, 18 h; outline: as §1
Plasmodium falciparum = assay: Growth inhibition of CQ-sensitive GFP-fused Plasmodium falciparum D10 after 90 hrs by ethidium bromide staining based flow cytometry; format: functional, organism-based; details: D10, 90 h
Outline: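 Parasites cultured in human O+ erythrocytes in RPMI-HEPES pH 7.4 with hypoxanthine, NaHCO3, gentamicin and 0.5% Albumax II under 1% O2/4% CO2 at 37 °C. Synchronised to rings with heparin plus sorbitol. Set up at 1% parasitaemia and 1% haematocrit with 10x compound added. Cultured 90 h to next-cycle trophozoites. Stained with 10 µg/mL ethidium bromide for 1 h, washed, parasitaemia counted by flow cytometry with GFP gating.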

[18] = Selectivity index, ratio of CC50 for human HepG2 cells in presence of 1% FBS to IC50 for CQ-sensitive GFP-fused Plasmodium falciparum D10; format: toxicity; details: read-out: Ratio IC50

Row | SMILES | MIC (Escherichia coli [1]) [µM] | selectivity ratio [2] | MIC (Klebsiella pneumoniae) [µM] | MIC (Escherichia coli [3]) [µM] | MIC (Pseudomonas aeruginosa [4]) [µM] | MIC (Pseudomonas aeruginosa [5]) [µM] | MIC (Pseudomonas aeruginosa [6]) [µM] | MIC (Acinetobacter baumannii [7]) [µM] | MIC (Pseudomonas aeruginosa [8]) [µM] | selectivity ratio [9] | selectivity ratio [10] | MIC (Enterococcus faecium) [µM] | MIC (Escherichia coli [11]) [µM] | selectivity ratio [12] | selectivity ratio [13] | selectivity ratio [14] | selectivity ratio [15] | selectivity ratio [16] | MIC (Acinetobacter baumannii [17]) [µM] | IC50 (Plasmodium falciparum) [µM] | further results
1 | COc1ccc2c(c1)[I+]c1ccccc1-2 | 35 | 0.21 | > 70 | > 70 | 8.7 | > 70 | 18 | 35 | 70 | > 0.11 | 0.11 | 4.4 | > 70 | 0.39 | > 0.11 | > 0.11 | 0.11 | > 0.11 | 18 |  | 
2 | Cc1ccc2c(c1)-c1ccccc1[I+]2 | 72 | 4.2 | 72 | 72 | 9 | > 73 | 9 | 9 | 36 | > 0.52 | 1 | 4.5 | > 72 | 4.2 | 0.52 | 2.2 | 0.52 | 0.52 | 9 | 0.08 | selectivity ratio [18]: 500
3 | c1ccc2c(c1)[I+]c1c-2ccc2ccccc12 | 8.4 | 0.17 | 8.4 | 17 | 2.1 | 8.4 | 2.1 | 4.2 | 4.2 | 0.09 | 0.09 | 1.1 | 34 | 0.34 | 0.09 | 0.09 | 0.04 | 0.04 | 1.1 | 0.12 | selectivity ratio [18]: 5.8
4 | Fc1ccc2c(c1)-c1ccccc1[I+]2 | 18 | 2.7 | 18 | 18 | 1.1 | 18 | 2.2 | 4.5 | 18 | 0.67 | 2.7 | 4.5 | 36 | 5.3 | 0.67 | 1.3 | 0.67 | 0.67 | 2.2 | 0.1 | selectivity ratio [18]: 125
5 | Cc1cccc2c1-c1ccccc1[I+]2 | 18 | 1.2 | 18 | 18 | 0.57 | 18 | 1.1 | 2.3 | 4.5 | 0.14 | 1.2 | 2.3 | > 72 | 2.3 | 0.14 | 1.2 | 0.07 | 0.14 | 1.1 | 0.07 | selectivity ratio [18]: 37
